Test results published in article PMC2773291 (Journal of medicinal chemistry, 2009).
Peptide text beside a SMILES is read from it. * marks the point of attachment. Pyropheophorbide(a) = C=Cc1c(C)c2cc3nc(c4c5[nH]c(cc6nc(cc1[nH]2)C(C)=C6CC)c(C)c5C(=O)C4)[C@@H](CCC(=O)*)[C@@H]3C; X1 = CCN(CC)c1ccc2nc3ccc(N=Nc4ccc(N(C)CCCC(=O)*)cc4)cc3[n+](-c3ccccc3)c2c1

How the values were obtained:
HEK-Vector cells (FAP−) = assay: Confocal microscopic studies, HEK-Vector cells; type: cell-based, human; conditions: 25 μM, 6 h, 37°C, FBS-free medium
In short: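 HEK293 stably carrying empty vector, grown in DMEM with 10% FBS, 2 mM L-glutamine and hygromycin B 200 μg mL−1. Cells seeded at 1.5 × 10^4/well for 2 days, then kept overnight in FBS-free DMEM. Probe was diluted in this conditioned medium to 25 μM and applied 6 h at 37°C, 5% CO2. Cells were fixed in 3% formaldehyde (20 min, dark), DAPI-mounted, and imaged confocally (405 and 633 nm lasers).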

mFAP = target: T1, mFAP (Mus musculus, UniProt P97321); assay: mFAP activity assay; type: biochemical, murine; conditions: 37°C
T1 sequence (P97321 26-761 limits assumed): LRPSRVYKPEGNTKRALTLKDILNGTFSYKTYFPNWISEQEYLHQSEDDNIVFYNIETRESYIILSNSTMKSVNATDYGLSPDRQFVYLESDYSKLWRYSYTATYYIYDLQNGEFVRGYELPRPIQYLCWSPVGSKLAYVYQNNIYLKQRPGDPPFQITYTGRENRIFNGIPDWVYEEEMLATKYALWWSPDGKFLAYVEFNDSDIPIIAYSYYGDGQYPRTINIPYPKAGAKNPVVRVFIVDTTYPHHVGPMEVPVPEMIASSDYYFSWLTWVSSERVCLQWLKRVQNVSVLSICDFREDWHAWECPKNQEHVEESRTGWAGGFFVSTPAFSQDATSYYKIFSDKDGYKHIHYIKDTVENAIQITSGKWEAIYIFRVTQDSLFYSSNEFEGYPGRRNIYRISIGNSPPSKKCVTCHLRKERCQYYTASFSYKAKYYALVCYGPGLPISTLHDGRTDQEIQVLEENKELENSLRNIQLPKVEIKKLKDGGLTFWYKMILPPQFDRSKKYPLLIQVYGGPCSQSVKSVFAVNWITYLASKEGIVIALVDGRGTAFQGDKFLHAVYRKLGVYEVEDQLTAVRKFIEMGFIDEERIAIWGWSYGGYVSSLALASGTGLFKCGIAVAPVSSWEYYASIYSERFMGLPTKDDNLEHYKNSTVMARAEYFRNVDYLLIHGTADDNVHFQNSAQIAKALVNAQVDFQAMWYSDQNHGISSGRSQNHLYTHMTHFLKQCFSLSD
In short: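 Probe at 0.1, 0.3, 0.5, 0.7, 1, 2 and 6 μM (predissolved in 2.5 μL DMSO plus 0.5 μL Tween 80, then 1 mL 0.12 M NaCl/0.12 M TRIS, pH 7.37) was incubated with murine FAP (2 μg) at 37°C. Fluorescence was read continuously (ex 650, em 675 nm). After 1 h, 10 μg enzyme was added and reading continued 2 h. Triplicates were run. Vmax, Km, kcat and kcat/Km came from nonlinear Michaelis-Menten fits of initial rates (10% substrate depleted).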

tumor site = assay: Tumor accumulation after intravenous tail-vein injection; type: in vivo
HEK-mFAP cells = assay: In vitro photocytotoxicity; type: cell-based, human; conditions: for photocytotoxicity toward HEK-mFAP cells in the presence of light: FAP-PPB 8 μM, FAP-PP 4 μM, 2D-FAP-PPB 8 μM, 2 J cm^−2, MTT
HEK-Vector cells = assay: In vitro photocytotoxicity; type: cell-based, human; conditions: for photocytotoxicity toward HEK-Vector cells in the presence of light: FAP-PPB 8 μM, FAP-PP 4 μM, 2D-FAP-PPB 8 μM, 2 J cm^−2, MTT
[1] = test system: HEK-mFAP and HEK-Vector cells; assay: Flow cytometric studies, HEK-mFAP versus HEK-Vector cells; type: cell-based, human; conditions: 6.25 μM
In short: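 Transfected HEK293 lines (murine FAP or empty vector) seeded at about 7 × 10^5 cells/well for 2 days, then kept overnight in FBS-free DMEM. Probe diluted in this conditioned medium to 6.25 μM and applied 1, 2, 4, 6 or 24 h at 37°C. Cells were centrifuge-washed three times, fixed in 2% paraformaldehyde for 10 min, and read by flow cytometry (ex 633 nm, em 660–690 nm; 10000 cells). Three independent experiments.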

murine FAP (mFAP) = target: T2, murine FAP (mFAP) (Mus musculus, UniProt P97321); assay: Activation of FAP-PPB by murine FAP in buffer; type: biochemical
T2 sequence (P97321 26-761 limits assumed): T1 sequence (P97321 26-761 limits assumed)
In short: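 In-house expressed, purified murine FAP (2 μg) incubated with probe (1 nmol, predissolved in 2.5 μL DMSO plus 0.5 μL Tween 80, then 1 mL 0.12 M NaCl/0.12 M TRIS, pH 7.37); probe:enzyme about 50:1. Fluorescence followed in real time at 37°C (ex 650 nm, em 675 nm). Cleavage also tracked by HPLC-MS every 30 min until complete.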

[2] = target: dipeptidyl peptidase IV (DPPIV) (Homo sapiens, UniProt P27487); assay: Stability of FAP-PPB toward DPPIV; conditions: FAP-PPB 1 nmol in 1 mL 20mM TRIS pH 7.5, PPB:DPPIV = 228:1, 37 °C
dipeptidyl peptidase IV (DPPIV), sequence (P27487 29-766 limits assumed, species assumed): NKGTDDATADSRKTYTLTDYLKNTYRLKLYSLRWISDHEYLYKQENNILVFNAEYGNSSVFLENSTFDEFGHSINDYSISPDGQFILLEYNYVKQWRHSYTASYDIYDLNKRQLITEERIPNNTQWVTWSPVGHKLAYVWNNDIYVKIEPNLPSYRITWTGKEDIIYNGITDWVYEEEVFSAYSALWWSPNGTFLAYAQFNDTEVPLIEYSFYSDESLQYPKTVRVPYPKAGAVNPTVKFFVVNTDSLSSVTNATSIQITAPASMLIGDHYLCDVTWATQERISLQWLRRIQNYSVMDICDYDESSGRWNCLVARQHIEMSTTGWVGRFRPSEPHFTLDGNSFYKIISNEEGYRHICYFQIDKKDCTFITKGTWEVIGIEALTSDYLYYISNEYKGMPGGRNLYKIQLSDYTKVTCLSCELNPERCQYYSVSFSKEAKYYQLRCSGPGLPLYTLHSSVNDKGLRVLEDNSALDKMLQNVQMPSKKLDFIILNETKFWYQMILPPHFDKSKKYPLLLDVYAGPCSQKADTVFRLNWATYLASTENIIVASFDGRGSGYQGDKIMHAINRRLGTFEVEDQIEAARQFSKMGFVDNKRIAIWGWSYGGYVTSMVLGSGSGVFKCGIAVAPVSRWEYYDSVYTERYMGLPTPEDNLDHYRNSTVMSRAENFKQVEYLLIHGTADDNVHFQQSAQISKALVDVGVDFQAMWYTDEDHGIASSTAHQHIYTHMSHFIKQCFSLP

HEK-mFAP cells (FAP+) [3] = assay: HPLC-MS of culture media after incubation with HEK-mFAP cells; type: cell-based, human; conditions: for cleavage in culture media of HEK-mFAP cells (HPLC-MS): media after incubation for the confocal study, 25 μM, 6 h
In short: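 Probe-containing FAP-expressing HEK293 culture media were collected after incubation and analysed by HPLC-MS for cleaved probe. One set came from flow cytometry (6.25 μM in FBS-free DMEM, up to 24 h, 37°C). The other came from confocal work (25 μM, 6 h, 37°C).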

HEK-mFAP cells (FAP+) [4] = assay: Confocal microscopic studies, HEK-mFAP cells; type: cell-based, human; conditions: 25 μM, 6 h, 37°C, FBS-free medium
In short: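 HEK293 stably expressing full-length wild-type murine FAP, grown in DMEM with 10% FBS, 2 mM L-glutamine and G418 200 μg mL−1. Cells seeded at 1.5 × 10^4/well for 2 days, then kept overnight in FBS-free DMEM. Probe was diluted in this conditioned medium to 25 μM and applied 6 h at 37°C, 5% CO2. Cells were fixed in 3% formaldehyde (20 min, dark), DAPI-mounted, and imaged confocally (405 and 633 nm lasers).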

[5] = test system: HT29 tumor (FAP on stromal fibroblasts); assay: HT29 mouse xenograft in vivo imaging and frozen-section microscopy; design: species or system nude mouse
HEK-Vector tumor = assay: Mouse xenograft in vivo imaging and ex vivo validation, HEK-Vector tumor; design: species or system nude mice
In short: (§1)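 Athymic female nude mice carried 1 × 10^7 FAP-transfected HEK293 cells on the left flank and 1 × 10^7 vector cells on the right, or FAP cells on both flanks. After 3 weeks (tumors 5–10 mm) mice received 4 days of low-fluorescence diet and ketamine/acepromazine anaesthesia. Probe (25 nmol in 30 μL aqueous, 2 μL DMSO, 0.5 μL Tween 80) was injected intratumorally at several sites. Imaging before and at intervals to 24 h used ex 650 nm, em ≥700 nm, 200 ms exposure; signal normalised to exposure time and ROI area.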

HEK-mFAP tumor = assay: Mouse xenograft in vivo imaging and ex vivo validation, HEK-mFAP tumor; design: species or system nude mice
In short: as §1

[6] = Quenching efficiency measurements; type: physicochemical; conditions: FAP-PP quenched by free BHQ3 in DMSO; slope of linear Stern-Volmer plot
In short: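 Unquenched peptide-photosensitizer (1 μM in DMSO) was mixed with varying concentrations of free BHQ3 quencher. Fluorescence was corrected using absorbance at the excitation and emission wavelengths. Data were fitted to F0/F = 1 + KSV[Q], and KSV was taken from the slope of the Stern-Volmer plot.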

[7] = 10 micron frozen sections, 24 h post-injection
[8] = tumor homogenized, DMSO extract, 24 h post-injection of 25 nmol intra-tumor

With `C=Cc1c(C)c2cc3nc(c4c5[nH]c(cc6nc(cc1[nH]2)C(C)=C6CC)c(C)c5C(=O)C4)[C@@H](CCC(=O)N[C@H](C(=O)N[C@@H](CO)C(=O)NCC(=O)N1CCC[C@H]1C(=O)N[C@@H](CC(N)=O)C(=O)N[C@@H](CCC(N)=O)C(=O)N[C@@H](CCC(=O)O)C(=O)N[C@@H](CCC(N)=O)C(=O)N[C@@H](CCCCNC(=O)CCCN(C)c1ccc(N=Nc2ccc4nc5ccc(N(CC)CC)cc5[n+](-c5ccccc5)c4c2)cc1)C(N)=O)[C@@H](C)O)[C@@H]3C` [FAP-PPB, Pyro-TSGPNQEQK(BHQ3)] ({Pyropheophorbide(a)}-TSGPNQEQK(X1)-NH2; C-terminus assumed) the “intracellular fluorescence in HEK-Vector cells (confocal)” value (HEK-Vector cells (FAP−)) was “minimal fluorescence signal”, the “specificity constant (kcat/Km)” value (mFAP) was 1.75e+06 M⁻¹ min⁻¹ and the “accumulation at the tumor site” value (tumor site) was “no selective accumulation”. The “cytotoxicity toward HEK-mFAP cells in the absence of light” value (HEK-mFAP cells; 8 μM, 24 h, MTT) was “non-cytotoxic in the absence of light”, the “cell viability of HEK-mFAP cells with light” value (HEK-mFAP cells; 8 μM, 24 h incubation, 670 nm laser, 130 mW cm^−2, 2 J cm^−2, MTT) was 55% and the “photocytotoxicity toward HEK-mFAP cells in the presence of light” value (HEK-mFAP cells) was “significant photocytotoxicity”. For the same compound, the “cytotoxicity toward HEK-Vector cells in the absence of light” value (HEK-Vector cells; 8 μM, 24 h, MTT) was “non-cytotoxic in the absence of light”, the “photocytotoxicity toward HEK-Vector cells in the presence of light” value (HEK-Vector cells) was “not in the HEK-Vector cells” and the “dark toxicity (distribution and shape of cells in flow cytometry)” value ([1]; 1 to 24 h, both cell lines, no light) was “does not have dark toxicity to both cell lines”. For the same compound, the “fluorescence intensity in HEK-mFAP cells compared to HEK-Vector cells” value ([1]; flow cytometry, 1 h incubation) was “about 8 fold”, the “time to complete cleavage by mFAP” value (murine FAP (mFAP); HPLC-MS every 30 min, PPB:FAP about 50:1, TRIS buffer pH 7.37, 37°C) was 4 h and the “fluorescence increase on complete cleavage by mFAP” value (murine FAP (mFAP); TRIS buffer pH 7.37, 37°C, complete fluorescence restoration) was 200 fold. The “HPLC analysis after incubation with DPPIV” value ([2]; 2 h, HPLC-MS) was “only a single peak corresponding to the intact FAP-PPB”, the “fluorescence intensity change on incubation with DPPIV” value ([2]; over 2 h) was “No significant increase in fluorescence intensity” and the “FAP-PPB cleaved in media after incubation with HEK-mFAP cells” value (HEK-mFAP cells (FAP+) [3]; 6.25 μM, 24 h incubation, HPLC-MS, data not shown) was “approximately 70%”. For the same compound, the “cleavage in culture media of HEK-mFAP cells (HPLC-MS)” value (HEK-mFAP cells (FAP+) [3]) was “two peaks corresponding to fragments Pyro-TSGP and NQEQK-BHQ3 were identified”, the “intracellular fluorescence in HEK-mFAP cells (confocal)” value (HEK-mFAP cells (FAP+) [4]) was “bright intracellular fluorescence signal” and the “in vivo fluorescence in HT29 tumor” value ([5]; 25 nmol intra-tumor injection, left flank) was “strong fluorescence signal was observed immediately and it lasted for 24 h”. For the same compound, the “Pyro fluorescence in HT29 tumor frozen section (confocal)” value ([5]; after in vivo imaging) was “bright Pyro’s fluorescence signals within both cancer cells and fibroblasts”, the “Pyro fluorescence in HEK-Vector tumor frozen sections (confocal)” value (HEK-Vector tumor; [7]) was “very weak signal” and the “fluorescence signal in HEK-Vector tumor relative to HEK-mFAP tumor” value (HEK-Vector tumor; 24 h post injection, fluorescence intensity per exposure time at tumor site) was “about half”. The “cleavage in HEK-Vector tumor extract (HPLC-MS)” value (HEK-Vector tumor; [8]) was “no cleavage was observed”, the “time to activation of FAP-PPB in tumor” value (HEK-mFAP tumor; 25 nmol intra-tumor injection, in vivo fluorescence imaging) was no more than 5 min and the “Pyro fluorescence in HEK-mFAP tumor frozen sections (confocal)” value (HEK-mFAP tumor; [7]) was “strong Pyro’s fluorescence signal”.
For Pyro-TSGPNQEQK [FAP-PP], the “photocytotoxicity toward HEK-Vector cells in the presence of light” value (HEK-Vector cells) was “could kill both cell lines” and the “Stern-Volmer quenching constant (KSV)” value [6] was 5.3 × 10^4 mol^−1dm^3.
In the case of Pyro-TSGpnQEQK(BHQ3) [2D-FAP-PPB], the “intracellular fluorescence in HEK-Vector cells (confocal)” value (HEK-Vector cells (FAP−)) is reported as “no significant fluorescence”, the “photocytotoxicity toward HEK-mFAP cells in the presence of light” value (HEK-mFAP cells) is reported as “essentially non-cytotoxic” and the “photocytotoxicity toward HEK-Vector cells in the presence of light” value (HEK-Vector cells) is reported as “essentially non-cytotoxic”. For the same compound, the “cleavage in culture media of HEK-mFAP cells (HPLC-MS)” value (HEK-mFAP cells (FAP+) [3]) was “no cleavage was observed”, the “intracellular fluorescence in HEK-mFAP cells (confocal)” value (HEK-mFAP cells (FAP+) [4]) was “no significant fluorescence” and the “cleavage in HEK-mFAP tumor extract (HPLC-MS)” value (HEK-mFAP tumor; [8]) was “little non-specific cleavages”.
